The text below walks through data of ChEMBL document CHEMBL4513216, “Probing the Open Global Health Chemical Diversity Library for Multistage-Active Starting Points for Next-Generation Antimalarials” (ACS Infect Dis, 2020).

Each structure is given as a SMILES string.

The series in a line: Toxicity liver stage against HepG2, at 10uM. Also noted: test concentration 10 uM, cell line HepG2-A16-CD81EGFP. To be noted: human, HepG2-A16-CD81EGFP cells; read-out: INHIBITION
The series is classed as cell-based. The method, boiled down: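 Uninfected HepG2-A16-CD81EGFP cells, 3 × 10^3 per well, 1536-well, plated on prespotted compound at 10 μM final, parasite-free screening media added to match infected plates; puromycin 10 μM positive, DMSO 0.5% negative; run in parallel with 48 h PbLuc assay at 37 °C, 5% CO2; viability by CellTiter-Glo luminescence, normalized to controls.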

`O=C(CCCOc1ccc(F)cc1F)N1CCCC1Cn1cccn1` (stereo not given): the cytotoxicity at 10 µM was -5.67%.

Take `Cc1nn(C)c(C)c1NC(=O)CNC(c1ccc(F)cc1)C1CCC1` (stereo not given): the cytotoxicity at 10 µM is -1.65%.

Turning to `Cc1nn(C)c(C)c1C1CCCN1Cc1cccc(C(=O)N(C)C)c1` (stereo not given), the cytotoxicity at 10 µM was -11.9%.

Take `c1cc2c(cc1-c1noc3c1CN(C1CCSC1)CC3)OCO2` (stereo not given): the cytotoxicity at 10 µM is -16.9%.

With `COCCN1CCO[C@@H]2CN(C(=O)Cc3ccccc3)CC[C@@H]2C1`, the cytotoxicity at 10 µM turned out to be 4.98%.

As to `CCc1cccc(N2CCC(NC(=O)C3CCC3)CC2)c1`, the cytotoxicity at 10 µM was determined as 3.6%.

`Cn1nc(CN2CCCCC2)c2c1CN(Cc1ccoc1)C2`: the cytotoxicity at 10 µM is -0.449%.

`CC(=O)N1N=C(c2ccco2)OC1C(=O)N(C)CCc1ccccc1` (stereo not given): the cytotoxicity at 10 µM is -0.0253%.

`N#Cc1c(N2CCN(CC3CCOC3)CC2)nc2ccccn12` (stereo not given): the cytotoxicity at 10 µM turned out to be 1.37%.

`O=C1NCCN(C(=O)c2cn3ccsc3n2)C1Cc1ccccc1` (stereo not given): the cytotoxicity at 10 µM is -9.51%.

Take `CC(c1nccs1)N(C)S(=O)(=O)NCc1ccccc1` (stereo not given): the cytotoxicity at 10 µM is -2.34%.

For `CCc1nnc(C(C)N2CCCN(C(=O)Oc3ccccc3)CC2)o1` (stereo not given), the cytotoxicity at 10 µM turned out to be 2.79%.

Regarding `COC(=O)c1sccc1S(=O)(=O)N1CCc2c(ncnc2N(C)C)C1`, the cytotoxicity at 10 µM is -1.6%.

For the compound `Cn1cnc(S(=O)(=O)N2CCN(CC3CC3)c3ncccc3C2)c1`, the cytotoxicity at 10 µM is -160%.

Consider `CN(C)C(=O)CN1CCC2(CCCN(Cc3cccs3)C2)C1=O` (stereo not given), for which the cytotoxicity at 10 µM was -113%.

With `Cc1n[nH]c(C)c1C1COCCN1C(=O)c1cccc(F)c1F` (stereo not given), the cytotoxicity at 10 µM is -8.45%.

For the compound `Cc1ccc(CNC(=O)NCC(=O)N2CCCC2)c(N2CCCC2)c1`, the cytotoxicity at 10 µM turned out to be 5.84%.

In the case of `O=C1COC2(COCCN(Cc3ccsc3)C2)CN1c1ccoc1` (stereo not given), the cytotoxicity at 10 µM was -73.5%.

On to `CCN1CC(C(=O)NCCCc2nc(C)c(C)s2)CC1=O` (stereo not given), for which the cytotoxicity at 10 µM was -7.03%.

Turning to `CN(CC(=O)N1CCCC1)C(=O)c1ccccc1Nc1ccccc1`, the cytotoxicity at 10 µM was found to be 11.3%.

Take `CCOCC(O)CN1CCN(C(=O)c2ccccc2F)CC1` (stereo not given): the cytotoxicity at 10 µM is -2.15%.

Consider `Cn1ncc(C(=O)OCC2CC(=O)N(c3ccccc3)C2)c1C(F)F` (stereo not given), for which the cytotoxicity at 10 µM came out at 1.93%.

Turning to `COc1cccc(NC(=O)Cn2cc(-c3ccccc3)ncc2=O)c1`, the cytotoxicity at 10 µM is -0.0638%.

For the compound `CO[C@@H]1CO[C@@]2(CCN(C(=O)COc3ccccc3C)C2)C1`, the cytotoxicity at 10 µM came to 9.95%.

Regarding `COCC(O)CN(C)C(=O)NCc1ccc(-c2ccn[nH]2)cc1` (stereo not given), the cytotoxicity at 10 µM is 1.81%.

As for `Cc1nc(=O)c(CC(=O)N2C[C@H]3CC[C@@H](C2)N(CC2CCC2)C3)c(C)[nH]1`, the cytotoxicity at 10 µM was 9.6%.

As to `CN1CCN(CC(=O)NCc2ccco2)Cc2ccccc21`, the cytotoxicity at 10 µM was -3.81%.

Turning to `O=C(c1cc(-c2cccnc2)[nH]n1)N1CCCC(c2cnccn2)C1` (stereo not given), the cytotoxicity at 10 µM amounted to 6.21%.

Regarding `COc1cc(C(=O)NC(CC(=O)O)c2cccs2)cc(OC)c1C` (stereo not given), the cytotoxicity at 10 µM is -19.1%.

Turning to `O=C(c1cnccn1)N1C[C@@H](OCc2ccncc2)[C@@H]2OCCC[C@@H]21`, the cytotoxicity at 10 µM was -2.91%.

For `COc1cccc([C@@H]2CCN(Cc3cn(C)c4ccccc34)C[C@H]2O)c1`, the cytotoxicity at 10 µM was 14.7%.

With `CC(C)(C)c1cccc(OCC(=O)NS(=O)(=O)c2cccnc2)c1`, the cytotoxicity at 10 µM was -12.5%.

As for `CN(Cc1cccnc1)CC1CC12CCN(c1nncs1)CC2` (stereo not given), the cytotoxicity at 10 µM stood at 9.28%.

As to `COc1ccc(C(=O)N2C[C@@H](C(=O)O)[C@H](c3ccccc3)C2)c(C)c1`, the cytotoxicity at 10 µM came out at 5.23%.

As to `CN(C)C(=O)N1CCCC(C(=O)N(C)CCCc2cnn(C)c2)C1` (stereo not given), the cytotoxicity at 10 µM is -0.645%.

As to `COc1ccc(-c2nc3c([nH]2)CCNC3)c(OC)c1OC`, the cytotoxicity at 10 µM worked out at 0.786%.

`Nc1cc(CC2COc3ccccc3C2)ccn1` (stereo not given): the cytotoxicity at 10 µM was -0.911%.

For `O=C(O)[C@@]12CN(c3cnccn3)C[C@@H]1CN(C1CCOCC1)C2`, the cytotoxicity at 10 µM amounted to 1.92%.

Turning to `CSCCCNC(=O)Nc1cccc(-c2nccn2C)c1`, the cytotoxicity at 10 µM was -6.25%.

Take `Cc1cccc(-c2nc(C)nn2CC(=O)N(C)C2CC2)c1`: the cytotoxicity at 10 µM is -19.8%.

For the compound `COc1ccccc1N1CCC(CNCc2cccc(O)c2)C1` (stereo not given), the cytotoxicity at 10 µM is -9.04%.

For `Cc1nnc(NC(=O)NCc2ccc(F)cc2)s1`, the cytotoxicity at 10 µM was -26%.

On to `C[C@@H]1CN(c2cc(N3CCC(O)CC3)ncn2)C[C@@]1(O)C1CC1`, for which the cytotoxicity at 10 µM is -1.79%.

In the case of `Cc1noc(CS(=O)(=O)c2cc(F)ccc2F)n1`, the cytotoxicity at 10 µM was -0.23%.

For `CN(CC(=O)NC(N)=O)CC1(c2ccc(Br)cc2)CC1`, the cytotoxicity at 10 µM was determined as 0.913%.

Take `Cc1ccn(CC(=O)NCCCOc2ccccc2F)c(=O)c1`: the cytotoxicity at 10 µM was -5.79%.

For the compound `CC(C)(C)c1nc(CN2CCCC(c3noc(C4CC4)n3)C2)no1` (stereo not given), the cytotoxicity at 10 µM is -14.4%.

With `COc1ccc(C[C@H]2CN(c3cc(OC)ncn3)CC[C@H]2OC)cc1`, the cytotoxicity at 10 µM was determined as 54.5%.

`CCc1nc(CN(C)C2CCN(CCn3cccn3)C2)no1` (stereo not given): the cytotoxicity at 10 µM was -2.21%.

In the case of `CN1C(=O)CCCC12CCCN(C(=O)c1cccc(C(F)(F)F)c1)C2` (stereo not given), the cytotoxicity at 10 µM is 4.65%.

Take `COCCN1C(=O)C[C@@H]2[C@H]1CCN2C(=O)c1ccc[nH]1`: the cytotoxicity at 10 µM was -1.34%.

In the case of `COCC1CN(S(=O)(=O)N(C)C)Cc2cnn(CC3CCCC3)c21` (stereo not given), the cytotoxicity at 10 µM stood at 12.4%.

With `Cc1ccc2c(c1)OC1(NC2=O)C(=O)N(C)c2ccccc21` (stereo not given), the cytotoxicity at 10 µM was -23.8%.

Consider `CC(C#N)CSc1ccccc1NCC(=O)NC(=O)NC(C)(C)C` (stereo not given), for which the cytotoxicity at 10 µM was 11.7%.

In the case of `CN(CC(=O)Nc1cc(-n2nnnc2C2CC2)ccc1F)C1CCC1`, the cytotoxicity at 10 µM was 8.83%.

Consider `c1ccc(-c2noc(CN3CCc4cncnc4C3)n2)nc1`, for which the cytotoxicity at 10 µM was -2.97%.

As for `CN1CCN(CCOc2ccc(NC(=O)c3ccncc3)cc2)CC1`, the cytotoxicity at 10 µM was -5.18%.

`O=C1CCc2cc(S(=O)(=O)NC(=O)c3ccc4c(c3)OCO4)ccc2N1`: the cytotoxicity at 10 µM is -17.8%.

Take `O=C(NCc1ccc(-n2cncn2)nc1)N(CC1CCOC1)C1CC1` (stereo not given): the cytotoxicity at 10 µM was 1.74%.

As to `COCC1COCCC12CCN(S(=O)(=O)c1ccccc1)CC2` (stereo not given), the cytotoxicity at 10 µM was determined as 0.242%.

Take `CC(=O)NC1CCN(c2ccc(C#N)cc2C(F)(F)F)CC1`: the cytotoxicity at 10 µM came out at 0.536%.

With `Cc1cc(CN2CCCC(NS(C)(=O)=O)C2)ccc1-n1cncn1` (stereo not given), the cytotoxicity at 10 µM is 3.78%.

Take `c1coc(CN2CCCn3c(nnc3Cn3cccn3)C2)c1`: the cytotoxicity at 10 µM is -0.945%.

Take `O=C(NCc1cccnc1)NC1CCC2(CCC(=O)N2CC2CC2)CC1` (stereo not given): the cytotoxicity at 10 µM is -114%.

With `CCC(CNC(=O)NC1CCN(C)CC1)Oc1ccccc1Cl` (stereo not given), the cytotoxicity at 10 µM amounted to 5.47%.

With `CN(C)CC(=O)N1Cc2cc(-c3cc[nH]n3)ccc2C1c1cnco1` (stereo not given), the cytotoxicity at 10 µM was 21.4%.

Regarding `CC(=O)N1CCC2(CC1)[C@@H]1CN(Cc3cccnc3)C[C@@H]1C(=O)N2C`, the cytotoxicity at 10 µM turned out to be 4.73%.

On to `COc1ccc(-c2noc([C@@H](C)NS(=O)(=O)CC(C)C)c2C(=O)O)cc1`, for which the cytotoxicity at 10 µM is -5.23%.

With `COCc1ccccc1C(=O)N1CCCC(c2cc(C)[nH]n2)C1` (stereo not given), the cytotoxicity at 10 µM was -23.2%.

With `Cc1cc(-c2nn(C)c(Cl)c2CN2CCOC(C(=O)O)C2)no1` (stereo not given), the cytotoxicity at 10 µM stood at 4.04%.

On to `CC(C)(C)c1n[nH]c(C2CN(Cc3nnc(C4CCC4)o3)CCO2)n1` (stereo not given), for which the cytotoxicity at 10 µM is -8.24%.

Regarding `COCCN(CCOC)S(=O)(=O)N(C)Cc1ccncc1`, the cytotoxicity at 10 µM is 8.07%.

As for `FC(F)(F)C1CN(c2nc(-c3ccccc3)no2)CCO1` (stereo not given), the cytotoxicity at 10 µM is -1.52%.

For the compound `O=C(NC1CC1)[C@@H]1C[C@@H]2CCN(Cc3ccoc3)C[C@@H]2O1`, the cytotoxicity at 10 µM was -103%.

Take `Cc1ccc([C@H]2CN(C(C)C)C[C@@H]2NS(=O)(=O)N2CCOCC2)o1`: the cytotoxicity at 10 µM is -1.01%.

For `COc1cc(F)c(NC(=O)N(C)Cc2cc(C)on2)cc1F`, the cytotoxicity at 10 µM was -4.25%.

With `O=C(NCc1ccccc1CN1CCOCC1)c1ccc(Br)cc1F`, the cytotoxicity at 10 µM came out at 12.3%.

Regarding `CC(C)(C)c1nc(NS(=O)(=O)c2ccccc2F)no1`, the cytotoxicity at 10 µM is -1.45%.

Consider `O=C(c1ccccc1)C1CCN(c2cncc(-n3cccn3)n2)CC1`, for which the cytotoxicity at 10 µM is 0.935%.

`O=C(c1cc(C2CC2)[nH]n1)N1CCN(Cc2ccc3c(c2)OCO3)CC1`: the cytotoxicity at 10 µM was -2.32%.

Consider `O=C(O)CCNC(=O)Cc1csc(-c2cccc(Cl)c2)n1`, for which the cytotoxicity at 10 µM stood at 8.32%.

Turning to `CC(C(=O)NCCc1ccc2c(c1)OCCO2)n1cncn1` (stereo not given), the cytotoxicity at 10 µM turned out to be 6.89%.

Take `NC(=O)c1cn[nH]c1C1CCCN1C(=O)COc1ccccc1` (stereo not given): the cytotoxicity at 10 µM was -3.93%.

On to `Cc1cnn(CC2CCCCN2Cc2cnc(C)s2)c1` (stereo not given), for which the cytotoxicity at 10 µM was -11.3%.

As for `Cc1cccc(-c2nc(CN3CCc4cncnc4C3)no2)c1`, the cytotoxicity at 10 µM is -10.4%.

With `O=C(Cc1csc(-c2ccccn2)n1)NCCCN1CCCCCC1=O`, the cytotoxicity at 10 µM amounted to 1.16%.

As for `N#Cc1ccc(CN2C(=O)c3ccccc3CS2(=O)=O)cc1`, the cytotoxicity at 10 µM was -4.17%.

Consider `CN1CC(=O)N(c2ccsc2)CC12CCN(C(=O)c1ccccc1)C2` (stereo not given), for which the cytotoxicity at 10 µM is -0.516%.

For the compound `CCC[C@@H]1CN(C(=O)c2ccccc2C(C)=O)C[C@H]1N(C)C`, the cytotoxicity at 10 µM was -0.254%.

Take `CCc1nccn1C1CCCN(C(=O)c2ccc3c(c2)OCCO3)C1` (stereo not given): the cytotoxicity at 10 µM was -11.8%.

For `CC(C)CCn1ccc(NC2CCSC2)n1` (stereo not given), the cytotoxicity at 10 µM was determined as 6.93%.

As for `O=C(c1cc(-n2cccn2)ccn1)N1CCOc2ncccc21`, the cytotoxicity at 10 µM is -0.554%.

As to `c1nc2c(c(C3CC3)n1)CCN(CC1CCOC1)CC2` (stereo not given), the cytotoxicity at 10 µM turned out to be 1.26%.

For `COc1cccc(-c2nc(CNCc3cccnc3)cs2)c1`, the cytotoxicity at 10 µM was -9.37%.

Consider `COc1cccc(C(CO)NC(=O)Cc2ccc(F)c(Br)c2)c1` (stereo not given), for which the cytotoxicity at 10 µM turned out to be 8.44%.
